Paper PMC6839502 (Journal of Alzheimer's Disease, 2019)
Read-outs that look alike come from different tables or passages of the source.

Assay type: in vivo, human
Settings: for t1/2: arithmetic mean±SD
How it was run: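 Healthy adults (18–55 y) or older subjects (60–85 y) received oral QD doses for 14 days, fasted on Day 1. Plasma was sampled pre-dose and at 0.5, 1, 2, 4, 8, 12, and 24 h, plus 1.5 h (B8271001) or 6 h (B8271004). Day 14 sampling extended to 120 h. Urine was also collected. Samples were analysed by validated HPLC-MS/MS; plasma LLOQ 0.500 or 5.00 ng/mL, urine LLOQ 0.050 ng/mL. Parameters were derived by non-compartmental analysis.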

[1] = 125 mg QD, Day 14, healthy older subjects, geometric mean (% CV)
[2] = 275 mg QD, Day 1, healthy adults, geometric mean (% CV)
[3] = 275 mg QD, Day 7, healthy adults, geometric mean (% CV)
[4] = 275 mg QD, Day 14, healthy adults, geometric mean (% CV)
[5] = multiple doses, healthy adults (Part B)
[6] = single 3 mg fasted, healthy adults, geometric mean (% CV)
[7] = single 12 mg fasted, healthy adults, geometric mean (% CV)
[8] = single 40 mg fasted, healthy adults, geometric mean (% CV)
[9] = single 160 mg fasted, healthy adults, geometric mean (% CV)
[10] = single 200 mg fasted, healthy adults, geometric mean (% CV)
[11] = single 200 mg fed, healthy adults, geometric mean (% CV)
[12] = single 400 mg fasted, healthy adults, geometric mean (% CV)
[13] = single 540 mg fasted, healthy adults, geometric mean (% CV)

C[C@H]1C[C@H]2CSC(N)=N[C@@]2(c2nc(NC(=O)c3ccc(OC(F)F)cn3)cs2)CO1 [PF-06751979]
AUCtau [1]: 14750 (23) ng.h/mL
CL/F [1]: 141.4 (23) mL/min
Cmax [1]: 879.4 (28) ng/mL
Cmin [1]: 429.9 (23) ng/mL
Vz/F [1]: 496.1 (30) L
Tmax (125 mg QD, Day 14, healthy older subjects, median (range)): 4.00 (2.00–4.03) h
AUCtau [2]: 13260 (18) ng.hr/mL
Cmax [2]: 983.0 (18) ng/mL
Tmax (275 mg QD, Day 1, healthy adults, median (range)): 4.00 (2.00–4.00) h
AUCtau [3]: 31210 (14) ng.h/mL
Cmax [3]: 2000 (14) ng/mL
Tmax (275 mg QD, Day 7, healthy adults, median (range)): 2.00 (2.00–4.00) h
t1/2 (275 mg QD, Day 14, healthy adults): 37.79 ± 7.73 h
AUCtau [4]: 29470 (12) ng.hr/mL
CL/F [4]: 155.3 (13) mL/min
Cmax [4]: 1869 (14) ng/mL
Cmin [4]: 868.5 (15) ng/mL
Rac (observed accumulation ratio) [4]: 2.27 (11)
Vz/F [4]: 498.3 (27) L
Tmax (275 mg QD, Day 14, healthy adults, median (range)): 4.00 (2.00–4.00) h
Mean of dose recovered unchanged in the urine (across the dose range studied, multiple doses): 7–10%
Median Tmax (fasted state, single doses 3 mg to 540 mg and multiple doses up to 275 mg QD, healthy adults): 3 to 4 h
Mean t1/2 across doses (healthy adults): 29 to 39 h
Observed t1/2 (healthy older subjects): approximately 40 h
Plasma accumulation at Day 14 (healthy older subjects): 2.8 fold
Accumulation on Day 14 [5]: 2.1- to 2.5 fold
Steady state achieved by [5]: ≤ 7 days
t1/2 (single 3 mg fasted, healthy adults): 29.30 ± 0.60 h
AUCinf [6]: 289.7 (8) ng.hr/mL
CL/F [6]: 172.3 (8) mL/min
Cmax [6]: 8.4 (14) ng/mL
Vz/F [6]: 436.8 (6) L
Tmax (single 3 mg fasted, healthy adults, median (range)): 4.03 (4.00–8.00) h
t1/2 (single 12 mg fasted, healthy adults): 32.94 ± 4.92 h
AUCinf [7]: 1142 (25) ng.hr/mL
CL/F [7]: 175.0 (25) mL/min
Cmax [7]: 27.4 (36) ng/mL
Vz/F [7]: 494.8 (20) L
Tmax (single 12 mg fasted, healthy adults, median (range)): 4.11 (2.0–12.00) h
t1/2 (single 40 mg fasted, healthy adults): 32.12 ± 3.64 h
AUCinf [8]: 3121 (25) ng.hr/mL
CL/F [8]: 213.4 (25) mL/min
Cmax [8]: 78.7 (30) ng/mL
Vz/F [8]: 591.4 (26) L
Tmax (single 40 mg fasted, healthy adults, median (range)): 4.08 (2.00–8.05) h
t1/2 (single 160 mg fasted, healthy adults): 39.33 ± 8.20 h
AUCinf [9]: 17050 (18) ng.hr/mL
CL/F [9]: 156.3 (18) mL/min
Cmax [9]: 530.8 (41) ng/mL
Vz/F [9]: 523.2 (25) L
Tmax (single 160 mg fasted, healthy adults, median (range)): 3.03 (1.87–4.08) h
t1/2 (single 200 mg fasted, healthy adults): 35.20 ± 8.97 h
AUCinf [10]: 22850 (17) ng.hr/mL
CL/F [10]: 145.8 (17) mL/min
Cmax [10]: 643.2 (19) ng/mL
Vz/F [10]: 433.7 (18) L
Tmax (single 200 mg fasted, healthy adults, median (range)): 4.00 (2.00–6.07) h
Food effect on plasma exposure (Cmax and AUCinf) (single 200 mg fed vs fasted): no apparent food effect
t1/2 (single 200 mg fed, healthy adults): 33.38 ± 6.25 h
AUCinf [11]: 23260 (15) ng.hr/mL
CL/F [11]: 143.3 (15) mL/min
Cmax [11]: 630.2 (9) ng/mL
Vz/F [11]: 408.1 (16) L
Tmax (single 200 mg fed, healthy adults, median (range)): 6.00 (4.00–8.00) h
Tmax (single 200 mg in a fed state): 6 h
t1/2 (single 400 mg fasted, healthy adults): 34.70 ± 8.97 h
AUCinf [12]: 44980 (17) ng.hr/mL
CL/F [12]: 148.3 (17) mL/min
Cmax [12]: 1436.0 (10) ng/mL
Vz/F [12]: 433.0 (19) L
Tmax (single 400 mg fasted, healthy adults, median (range)): 3.02 (2.00–4.00) h
t1/2 (single 540 mg fasted, healthy adults): 35.85 ± 8.10 h
AUCinf [13]: 63420 (9) ng.hr/mL
CL/F [13]: 142.0 (9) mL/min
Cmax [13]: 1829.0 (19) ng/mL
Vz/F [13]: 431.1 (19) L
Tmax (single 540 mg fasted, healthy adults, median (range)): 3.01 (2.00–6.02) h
